Assay [1] in a line: In vitro binding affinity towards FBP aldolase from rabbit. More on the design: species or system Oryctolagus cuniculus. Summed up:
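Rabbit muscle class I aldolase, FBP substrate. Cleavage product DHAP was followed spectrophotometrically at 340 nm through NADH consumption, using a 300-fold excess of glycerophosphate dehydrogenase as coupling enzyme. Medium was 0.1 M triethanolamine–HCl pH 7.6 with 1 mM EDTA.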

The species named for assay [2] is Oryctolagus cuniculus. Put plainly: Selectivity (Ki rabbit /Ki B:subtilis) of inhibitors for class II versus class I FBP aldolase.
Assay [3] can be described thus: In vitro binding affinity towards FBP aldolase from yeast. More on the design: species or system Saccharomyces cerevisiae. Summed up: (§1)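 Yeast aldolase was partly purified after French-press cell disruption (specific activity 5.5 U/mg). DHAP from FBP cleavage was coupled to glycerophosphate dehydrogenase (300-fold excess), with NADH loss monitored at 340 nm. Buffer was 0.1 M glycylglycine, pH 7.4, with 0.01 M 2-mercaptoethanol. FBP served as substrate.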

The nature of assay [4]: (§2) In vitro binding affinity towards FBP aldolase from Bacillus subtilis. A digest of the protocol:
(§3)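 B. subtilis class II aldolase. FBP cleavage was followed by reducing the DHAP formed with a 300-fold excess of glycerophosphate dehydrogenase and reading NADH consumption at 340 nm. Medium was 0.1 M glycylglycine buffer, pH 7.4, without 2-mercaptoethanol. Inhibition was analysed with FBP as substrate.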

The species entered for assay [5] is Oryctolagus cuniculus. Put plainly: Selectivity (Ki rabbit /Ki yeast) of inhibitors for class II versus class I FBP aldolase.
Assay [6] is filed under the species Oryctolagus cuniculus. Put plainly: Enzymatic kinetics (Km) constant towards FBP aldolase from rabbit. A digest of the protocol:
(§4)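 Rabbit muscle class I aldolase was assayed in 0.1 M triethanolamine–HCl, pH 7.6, with 1 mM EDTA. DHAP released from FBP was measured through a coupled reaction with a 300-fold excess of glycerophosphate dehydrogenase, following NADH consumption spectrophotometrically at 340 nm.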

The test system of a further assay is Saccharomyces cerevisiae. Put plainly: Enzymatic kinetics (Km) constant towards FBP aldolase from yeast. Summed up:
as §1

Another assay deals with Bacillus subtilis. Put plainly: Enzymatic kinetics (Km) constant towards FBP aldolase from Bacillus subtilis. A digest of the protocol: as §3
Assay [7] is described as follows: In vitro binding towards FBP aldolase from rabbit. Also on record: species or system Oryctolagus cuniculus. Summed up: as §4
A short description of assay [8]: as §2. A digest of the protocol:
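Class II aldolase from Bacillus subtilis with FBP as substrate. DHAP formed was measured at 340 nm as NADH consumption, coupled to a 300-fold excess of glycerophosphate dehydrogenase. Medium was 0.1 M glycylglycine buffer pH 7.4, without 2-mercaptoethanol.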
The source holds these as a separate data set.

The source of these data is ChEMBL document CHEMBL1146767, “New highly selective inhibitors of class II fructose-1,6-bisphosphate aldolases” (Bioorg Med Chem Lett, 2004).

The structures appear in SMILES notation. Where only a bound is given, the exact number is not on record here.

Usually Ki stands for a measure of affinity in units of concentration, obtained from inhibition or displacement. The low end stands for higher affinity, the high end for lower affinity. For `N/C(COP(=O)(O)O)=N/O`, the Ki in [1] was more than 1000 µM; in assay [3] it was 2.3 µM; in [4], 3.3 µM. The figures for the Selectivity in the assay listed under Oryctolagus cuniculus [2] and in the assay listed under Oryctolagus cuniculus [5] were more than 303 and more than 435, respectively.
As a reminder, the Km is the concentration of substrate that gives half-maximal velocity. Take `O=P(O)(O)OC[C@H]1O[C@](O)(COP(=O)(O)O)[C@@H](O)[C@@H]1O`: the Km is 55 µM in the assay listed under Oryctolagus cuniculus [6], 450 µM with Saccharomyces cerevisiae and 2000 µM in the assay with Bacillus subtilis.
On to `O=C(COP(=O)(O)O)NO` [PHOSPHOGLYCOLOHYDROXAMATE], for which the Ki in assay [7] is 1 µM; in [3], 0.01 µM. In addition, the Selectivity in the assay filed under Oryctolagus cuniculus [5] came out at 100.
With `NNC(=O)COP(=O)(O)O` [PHOSPHORIC ACID MONOHYDRAZINOCARBONYLMETHYL ESTER], the Ki in assay [1] turned out to be 370 µM; in [8], 670 µM; in [3] it was 0.34 µM. The Selectivity in the assay listed under Oryctolagus cuniculus [2] came out at 552; in the assay listed under Oryctolagus cuniculus [5], 1090.
